Laboratory results published in ChEMBL document CHEMBL1153527, “Discovery of a novel series of quinolone and naphthyridine derivatives as potential topoisomerase I inhibitors by scaffold modification” (J Med Chem, 2009).

How the values were obtained:
[1] = test system: KB; assay: Cytotoxicity against human KB cells after 48 hrs by MTT assay; type: functional, cell-based
[2] = test system: A2780; assay: Cytotoxicity against human A2780 cells after 48 hrs by MTT assay; type: functional, cell-based; details: A2780, 48 h
[3] = test system: Bel-7402; assay: Cytotoxicity against human Bel7402 cells after 48 hrs by MTT assay; type: functional, cell-based; details: Bel-7402, 48 h
[4] = test system: HT-29; assay: Cytotoxicity against human HT-29 cells expressing p53 mutant after 48 hrs by SRB assay; type: functional, cell-based; details: HT-29, 48 h
In short: (§1)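 Cell lines came from CCRC, Taiwan. Cells were seeded at about 5 × 10^3 per well and left overnight. They were then given serum-free medium containing 0-10 μM compound (0.08-10 μM serial dilutions) for 48 h at 37 °C. Cells were fixed with TCA (10% final), stained with SRB (0.4% final), and the dye was dissolved in 10 mM Tris with A515 read. IC50 was taken from a fitted log concentration-response curve.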

[5] = test system: HeLa; assay: Cytotoxicity against p53-deficient human HeLa cells after 48 hrs by SRB assay; type: functional, cell-based; in short: as §1
[6] = Cytotoxicity against estrogen receptor-negative human […] cells expressing p53 mutant after 48 hrs by SRB assay; type: functional, cell-based; in short: as §1
[7] = test system: AGS; assay: Cytotoxicity against human AGS cells expressing wild type p53 after 48 hrs by SRB assay; type: functional, cell-based; in short: as §1
[8] = test system: HepG2; assay: Cytotoxicity against human HepG2 cells expressing wild type p53 after 48 hrs by SRB assay; type: functional, cell-based; details: HepG2, 48 h; in short: as §1
[9] = test system: THP-1; assay: Cytotoxicity against human THP1 cells expressing p53 mutant after 48 hrs by SRB assay; type: functional, cell-based; details: THP-1, 48 h
[10] = test system: MCF7; assay: Cytotoxicity against estrogen receptor-positive human MCF7 cells expressing wild type p53 after 48 hrs by SRB assay; type: functional, cell-based; details: MCF7, 48 h; in short: as §1
[11] = test system: U-937; assay: Cytotoxicity against human U937 cells expressing p53 mutant after 48 hrs by SRB assay; type: functional, cell-based; details: U-937, 48 h
[12] = test system: K562; assay: Cytotoxicity against p53-deficient human K562 cells after 48 hrs by SRB assay; type: functional, cell-based; details: K562, 48 h
[13] = Cytotoxicity against p53-deficient human Hep3B cells after 48 hrs by SRB assay; type: functional, cell-based, Hep 3B2; in short: as §1
[14] = test system: PC-3; assay: Cytotoxicity against p53-deficient human PC3 cells after 48 hrs by SRB assay; type: functional, cell-based; details: PC-3, 48 h; in short: as §1
[15] = test system: A549; assay: Cytotoxicity against human A549 cells expressing wild type p53 after 48 hrs by SRB assay; type: functional, cell-based; details: A549, 48 h; in short: as §1

SMILES | IC50 [1] | IC50 [2] | IC50 [3] | GI50 [4] | IC50 [4] | GI50 [5] | IC50 [5] | GI50 [6] | IC50 [6] | GI50 [7] | IC50 [7] | GI50 [8] | IC50 [8] | IC50 [9] | GI50 [10] | IC50 [10] | IC50 [11] | IC50 [12] | GI50 [13] | IC50 [13] | other results
CCn1cc(-c2nc3ccc(Cl)cc3[nH]2)c(=O)c2cc(F)c(N3CCNCC3)nc21 | 10.3 µM | 6.3 µM | 21.5 µM |  |  |  |  |  |  |  |  |  |  |  |  |  |  |  |  |  | 
CCn1cc(-c2nc3ccc([N+](=O)[O-])cc3o2)c(=O)c2cc(F)c(N3CCNCC3)nc21 | 1.8 µM |  | 3 µM | > 10 µM | > 10 µM | > 10 µM | > 10 µM | > 10 µM | > 10 µM | 2.3 µM | 4.4 µM | > 10 µM | > 10 µM | > 10 µM | > 10 µM | > 10 µM | > 10 µM | > 10 µM | > 10 µM | > 10 µM | GI50 [14]: 5.8 µM; IC50 [14]: 9.8 µM; GI50 [15]: 2.1 µM; IC50 [15]: 7.3 µM
CCn1cc(-c2nc3ccccc3s2)c(=O)c2cc(F)c(N3CCNCC3)cc21 | 28.7 µM | 11.3 µM | 24.3 µM |  |  |  |  |  |  |  |  |  |  |  |  |  |  |  |  |  | 
CCn1cc(-c2nc3ccc([N+](=O)[O-])cc3s2)c(=O)c2cc(F)c(N3CCNC(C)C3)c(F)c21 (stereo unspecified) | 4.7 µM | 3.3 µM | 4.1 µM | 1 µM | 5 µM | 1.7 µM | 9.9 µM | 2.3 µM | 7.4 µM | 3.3 µM | 5.4 µM | 0.9 µM | 3.6 µM | > 10 µM | > 10 µM | > 10 µM | > 10 µM | > 10 µM | 0.6 µM | 1.4 µM | GI50 [14]: 2.7 µM; IC50 [14]: 10 µM; GI50 [15]: 1.5 µM; IC50 [15]: 7 µM
CCn1cc(-c2nc3ccc([N+](=O)[O-])cc3o2)c(=O)c2cc(F)c(N3CCN(C)CC3)cc21 | 40.3 µM | 39.6 µM | 50.2 µM |  |  |  |  |  |  |  |  |  |  |  |  |  |  |  |  |  | 
CCn1cc(-c2nc3ccc([N+](=O)[O-])cc3s2)c(=O)c2cc(F)c(N3CCNCC3)nc21 | 179 µM | 200 µM | 24.6 µM |  |  |  |  |  |  |  |  |  |  |  |  |  |  |  |  |  | 
CCn1cc(-c2nc3ccc(Cl)cc3[nH]2)c(=O)c2cc(F)c(N3CCNCC3)cc21 | 1.6 µM | 4.9 µM | 2.8 µM | 1.8 µM | 4.7 µM | 1.2 µM | 4.2 µM | 0.9 µM | 2.3 µM | 4.5 µM | 1 µM | 1.8 µM | 3.7 µM | 2.8 µM | 4.2 µM | 4.5 µM | 4.2 µM | 2.7 µM | 0.9 µM | 2.3 µM | GI50 [14]: 3.3 µM; IC50 [14]: 4.8 µM; GI50 [15]: 1 µM; IC50 [15]: 0.5 µM
CCn1cc(-c2nc3ccc(N)cc3[nH]2)c(=O)c2cc(F)c(N3CCN(C)CC3)cc21 | > 50 µM | > 50 µM | > 50 µM | > 10 µM | > 10 µM | > 10 µM | > 10 µM | > 10 µM | > 10 µM | 10 µM | > 10 µM | > 10 µM | > 10 µM | > 10 µM | > 10 µM | > 10 µM | > 10 µM | > 10 µM | > 10 µM | > 10 µM | GI50 [14]: > 10 µM; IC50 [14]: > 10 µM; GI50 [15]: 1 µM; IC50 [15]: > 10 µM
CCn1cc(-c2nc3ccc(N)cc3[nH]2)c(=O)c2cc(F)c(N3CCNCC3)nc21 | 30.1 µM | 42.3 µM | 93.3 µM | > 10 µM | > 10 µM | > 10 µM | > 10 µM | > 10 µM | > 10 µM | 6.7 µM | 9.2 µM | > 10 µM | > 10 µM | 8.2 µM | > 10 µM | > 10 µM | > 10 µM | > 10 µM | > 10 µM | > 10 µM | GI50 [14]: > 10 µM; IC50 [14]: > 10 µM; GI50 [15]: 0.5 µM; IC50 [15]: > 10 µM
C[C@H]1COc2c(N3CCN(C)CC3)c(F)cc3c(=O)c(-c4nc5ccccc5s4)cn1c23 | 60.2 µM | 26.6 µM | 92.2 µM |  |  |  |  |  |  |  |  |  |  |  |  |  |  |  |  |  | 
CCn1cc(-c2nc3ccccc3o2)c(=O)c2cc(F)c(N3CCN(C)CC3)cc21 | 87.4 µM | 0.7 µM | 2 µM |  |  |  |  |  |  |  |  |  |  |  |  |  |  |  |  |  | 
CCn1cc(-c2nc3ccccc3o2)c(=O)c2cc(F)c(Cl)cc21 | 10.2 µM | 78.4 µM | 28.9 µM |  |  |  |  |  |  |  |  |  |  |  |  |  |  |  |  |  | 
CCn1cc(-c2nc3ccccc3s2)c(=O)c2cc(F)c(N3CCN(C)CC3)cc21 | 19 µM | 114 µM | 24 µM |  |  |  |  |  |  |  |  |  |  |  |  |  |  |  |  |  | 
CCn1cc(-c2nc3ccccc3o2)c(=O)c2cc(F)c(N3CCNCC3)nc21 | 11.7 µM | 15.3 µM | 16.8 µM |  |  |  |  |  |  |  |  |  |  |  |  |  |  |  |  |  | 
